# Results reported in ChEMBL document CHEMBL3085669, “Design, synthesis and structure-activity relationship of novel Relacin analogs as inhibitors of Rel proteins” (Eur J Med Chem, 2013).
# Calls of active or inactive are those of the source. The rule behind the calls is not given here.
# Key:
# [1] = tested on: Escherichia coli; assay: Inhibition of Escherichia coli relA assessed as inhibition of (p)ppGpp synthesis at 1 mM by autoradiography in presence of [alpha32]GTP
# In short: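 Purified E. coli RelA assayed in vitro with inhibitor at 1 mM.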
# [2] = tested on: Deinococcus radiodurans; assay: Inhibition of Deinococcus radiodurans rel/spo assessed as inhibition of (p)ppGpp synthesis by autoradiography in presence of [alpha32]GTP
# In short: (§1)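 Cell-free assay on purified Rel enzymes (Rel/Spo from D. radiodurans, RelA from E. coli), with inhibitor tested across varying concentrations.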
# [3] = tested on: Escherichia coli; assay: Inhibition of Escherichia coli relA assessed as inhibition of (p)ppGpp synthesis by autoradiography in presence of [alpha32]GTP; in short: as §1
# [4] = tested on: Bacillus subtilis; assay: Inhibition of Bacillus subtilis relA assessed as reduction in (p)ppGpp level at 2 mM incubated for 15 mins prior to SHX addition measured after 5 to 10 mins by autoradiography
# In short: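 B. subtilis cells grown with inhibitor at 2 mM. Stringent response then induced by adding serine hydroxamate, and intracellular (p)ppGpp measured afterwards.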
inhibition [1] [%],inhibition [2],inhibition [3],inhibition [4],Structure (SMILES)
12,–,–,–,CC(C)C(=O)Nc1nc2c(ncn2[C@H]2C[C@H](OC(=O)N(CCCN(C)C)CCCN(C)C)[C@@H](COC(=O)N(CCCN(C)C)CCCN(C)C)O2)c(=O)[nH]1
31.2,–,–,–,CC(C)C(=O)Nc1nc2c(ncn2[C@H]2C[C@H](OC(=O)NCCN(C)C)[C@@H](COC(=O)NCCN(C)C)O2)c(=O)[nH]1
25.6,–,–,–,CC(C)C(=O)Nc1nc2c(ncn2[C@H]2C[C@H](OC(=O)NCCCCCC(=O)O)[C@@H](COC(=O)NCCCCCC(=O)O)O2)c(=O)[nH]1
50.6,–,–,–,CC(C)C(=O)Nc1nc2c(ncn2[C@H]2C[C@H](OC(=O)NC(CCC(=O)O)C(=O)O)[C@@H](COC(=O)N[C@@H](CCC(=O)O)C(=O)O)O2)c(=O)[nH]1 (stereo partly drawn)
80.4,Dose-dependent effect,Dose-dependent effect,Active,CC(C)C(=O)Nc1nc2c(ncn2[C@H]2C[C@H](OC(=O)NC(CCC(=O)O)C(=O)NC(CCC(=O)O)C(=O)O)[C@@H](COC(=O)NC(CCC(=O)O)C(=O)NC(CCC(=O)O)C(=O)O)O2)c(=O)[nH]1 (stereo partly drawn)
50.4,–,–,–,CC(C)C(=O)Nc1nc2c(ncn2[C@H]2C[C@H](OC(=O)N[C@@H](CCC(=O)O)C(=O)O)[C@@H](COC(=O)NCC(=O)O)O2)c(=O)[nH]1
52.1,–,–,–,CC(C)C(=O)Nc1nc2c(ncn2[C@H]2C[C@H](OC(=O)NCC(=O)O)[C@@H](COC(=O)N[C@@H](CCC(=O)O)C(=O)O)O2)c(=O)[nH]1
51.1,–,–,Active,CC(C)C(=O)Nc1nc2c(ncn2[C@H]2C[C@H](OC(=O)NCC(=O)O)[C@@H](COC(=O)NCC(=O)O)O2)c(=O)[nH]1
66.3,–,–,–,CC(C)C(=O)Nc1nc2c(ncn2[C@H]2C[C@H](OC(=O)NCC(=O)NCC(=O)O)[C@@H](COC(=O)NCC(=O)NCC(=O)O)O2)c(=O)[nH]1
